pIC50: −log10 of the molar value. Activity calls are given as the source filed them. The rule behind the calls is not given here.
How the values were obtained:
[1] = species: Danio rerio; assay: Toxicity in zebrafish assessed as mortality at 100 uM; assay type: organism-based; conditions: in vivo
Method in brief: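 Embryos were treated in 96-well plates, 8–10 per well, then scored after the photomotor assay under a dissecting microscope. Scoring covered developmental retardation, morphological defects, heart morphology, rate and circulation, response to touch with a fine plastic probe, and overall appearance. Wells were classed as normal, toxic, sedative or other.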

[2] = species: Danio rerio; assay: Modulation of neurological behavior in zebrafish assessed as effect on touch response by high-throughput screening; assay type: functional, organism-based
Method in brief: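 Zebrafish embryos were raised in E3 medium buffered with 10 mM HEPES, in the dark at 28 °C. At 28 hpf, groups of 8–10 were placed in 96-well plates, then kept dark at 25 °C during chemical treatment. After the photomotor assay, each animal was touched with a fine plastic probe and observed under a dissecting microscope. Wells were scored normal, toxic, sedative (no touch response but healthy heartbeat and circulation) or other.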

[3] = target: T1, Acetylcholinesterase (Homo sapiens, UniProt P22303); assay: Inhibition of AChE
T1 sequence (P22303 whole entry): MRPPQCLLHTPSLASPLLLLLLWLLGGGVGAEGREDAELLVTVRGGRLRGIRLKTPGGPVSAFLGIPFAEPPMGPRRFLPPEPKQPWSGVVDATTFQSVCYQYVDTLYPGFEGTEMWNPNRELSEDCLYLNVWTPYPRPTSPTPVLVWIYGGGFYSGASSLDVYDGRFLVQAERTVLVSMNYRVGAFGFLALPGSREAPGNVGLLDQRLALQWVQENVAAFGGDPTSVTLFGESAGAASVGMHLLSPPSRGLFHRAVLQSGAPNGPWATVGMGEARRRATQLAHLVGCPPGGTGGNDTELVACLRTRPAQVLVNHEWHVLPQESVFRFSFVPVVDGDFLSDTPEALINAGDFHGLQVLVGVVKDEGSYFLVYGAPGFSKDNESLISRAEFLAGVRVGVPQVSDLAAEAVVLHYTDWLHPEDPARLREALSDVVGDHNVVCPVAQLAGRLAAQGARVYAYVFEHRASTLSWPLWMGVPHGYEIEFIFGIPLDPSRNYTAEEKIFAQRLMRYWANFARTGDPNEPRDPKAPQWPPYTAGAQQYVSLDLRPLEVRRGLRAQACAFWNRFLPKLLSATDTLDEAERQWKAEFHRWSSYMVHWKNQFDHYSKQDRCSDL

[4] = Inhibition of MAO by plate-reader assay
[5] = Ratio of pargyline IC50 to compound IC50 for MAO
[6] = species: Danio rerio; assay: Modulation of neurological behavior in zebrafish assessed as prolongation of high intensity light-induced motor response at 10 to 100 uM by photomotor response assay; assay type: functional, organism-based
Method in brief: (§1)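 Zebrafish embryos were raised in E3 medium buffered with 10 mM HEPES, in the dark at 28 °C. At 28 hpf, 8–10 per well went into 96-well plates, held dark at 25 °C for chemical treatment. For each well, 1000 video frames were recorded at 33 fps, with light stimuli. A motion index was computed from frame-to-frame pixel-intensity differences. Q1 and Q3 of this index over seven time periods gave fourteen pseudo z-scores versus control wells.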

[7] = Inhibition of MAO at 10 uM by plate-reader assay
[8] = species: Danio rerio; assay: Psychostimulant activity in zebrafish assessed as increase in high intensity light-induced motor response at 10 to 100 uM by photomotor response assay; assay type: functional, organism-based; method in brief: as §1
[9] = species: Danio rerio; assay: Psychostimulant activity in zebrafish assessed as increase in high intensity light-induced motor response at < 10 uM by photomotor response assay; assay type: functional, organism-based; method in brief: as §1
[10] = species: Danio rerio; assay: Anxiolytic activity in zebrafish assessed as decrease in high intensity light-induced motor behavior at <10 uM by photomotor response assay; assay type: functional, organism-based
Method in brief: (§2)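 Embryos raised in HEPES (10 mM)-buffered E3 in the dark at 28 °C, then distributed at 28 hpf in groups of 8–10 per well of 96-well plates in E3 and held in the dark at 25 °C for chemical exposure. Light pulses were delivered while 1000 video frames were recorded at 33 fps. Motion index quartiles (Q1, Q3) in seven time periods were converted to pseudo z-scores against control wells.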

[11] = species: Danio rerio; assay: Modulation of neurological behavior in zebrafish assessed as robist increase in high intensity light-induced motor response at 10 to 100 uM by photomotor response assay; assay type: functional, organism-based; method in brief: as §2
[12] = species: Danio rerio; assay: Modulation of neurological behavior in zebrafish assessed as robist increase in high intensity light-induced motor response at < 10 uM by photomotor response assay; assay type: functional, organism-based; method in brief: as §2
[13] = species: Danio rerio; assay: Modulation of neurological behavior in zebrafish assessed as prolongation of high intensity light-induced motor response at < 10 uM by photomotor response assay; assay type: functional, organism-based; method in brief: as §1
[14] = target: T1, Acetylcholinesterase; assay: Inhibition of AChE at 10 uM
[15] = target: Acetylcholinesterase (Danio rerio, UniProt Q9DDE3); assay: Inhibition of AChE in zebrafish embryo
Sequence of Acetylcholinesterase (Danio rerio, UniProt Q9DDE3) (Q9DDE3 whole entry): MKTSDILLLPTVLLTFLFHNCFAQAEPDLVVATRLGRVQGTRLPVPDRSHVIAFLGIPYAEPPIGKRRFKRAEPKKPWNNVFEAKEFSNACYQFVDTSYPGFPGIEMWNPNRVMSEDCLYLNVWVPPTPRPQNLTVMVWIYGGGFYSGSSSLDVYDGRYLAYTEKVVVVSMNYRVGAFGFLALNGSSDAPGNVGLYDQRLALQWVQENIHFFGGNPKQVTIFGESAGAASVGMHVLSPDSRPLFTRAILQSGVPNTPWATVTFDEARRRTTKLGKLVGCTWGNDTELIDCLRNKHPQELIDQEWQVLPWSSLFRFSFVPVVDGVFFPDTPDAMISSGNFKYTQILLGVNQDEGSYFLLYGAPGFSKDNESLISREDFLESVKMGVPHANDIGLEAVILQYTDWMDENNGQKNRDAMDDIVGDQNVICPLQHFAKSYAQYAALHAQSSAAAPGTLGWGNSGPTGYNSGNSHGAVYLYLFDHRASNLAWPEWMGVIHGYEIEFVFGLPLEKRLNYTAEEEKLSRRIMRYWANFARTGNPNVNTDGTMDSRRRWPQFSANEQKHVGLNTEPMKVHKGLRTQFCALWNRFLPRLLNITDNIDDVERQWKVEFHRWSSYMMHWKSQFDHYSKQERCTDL

[16] = species: Danio rerio; assay: Anxiolytic activity in zebrafish assessed as decrease in high intensity light-induced motor behavior at 10 to 100 uM by photomotor response assay; assay type: functional, organism-based; method in brief: as §2

Compound: C[C@]12CC[C@H](O)C[C@H]1CC[C@@H]1[C@@H]2CC[C@]2(C)[C@@H](C3=CC(=O)OC3)CC[C@]12O [DIGITOXIGENIN]
- Activity [1]: Toxic
- Activity [2]: Active

Compound: O=C(CCCN1C(=O)c2ccccc2C1=O)N1CCCCCC1
- Activity [2]: Active
- pIC50 [3]: 6.30

Compound: CC(C)(C)OC(=O)NCCC(=O)Oc1cc2oc(=O)c3c(c2cc1Cl)CCC3
- pIC50 [4]: 6.00
- Ratio IC50 [5]: 100

Compound: Cc1cc2c(OCC(CNC(C)(C)C)OC(=O)c3ccccc3)cccc2[nH]1 (centres undefined)
- Activity [6]: Active

Compound: O=C(CNC(=O)OCc1ccccc1)Oc1cc2oc(=O)c3c(c2cc1Cl)CCC3
- inhibition [7]: 0%
- Ratio IC50 [5]: 100

Compound: CC(C)NCC(O)c1ccc(O)c(O)c1 (centres undefined)
- Activity [8]: Active
- Activity [9]: inactive
- Activity [10]: inactive
- Activity [2]: Active

Compound: C#CCN(C)Cc1ccccc1
- Activity [2]: Active

Compound: CNC(=O)Oc1ccc2c(c1)[C@]1(C)CCN(C)[C@@H]1N2C
- Activity [2]: Active

Compound: O=[N+]([O-])c1ccc2nc(N3CCNCC3)ccc2c1
- Activity [11]: Active
- Activity [12]: inactive
- Activity [2]: Active

Compound: C[n+]1ccccc1C=NO
- Activity [6]: Active

Compound: CC(C)(C)OC(=O)NCC(=O)Oc1cc2oc(=O)c3c(c2cc1Cl)CCC3
- pIC50 [4]: 6.30
- Ratio IC50 [5]: 100

Compound: COC(=O)c1ccc(COc2cc(C)ccc2C(=O)Oc2ccc3c4c(c(=O)oc3c2)CCCC4)o1
- Ratio IC50 [5]: 100

Compound: CC(C)(C)OC(=O)NCCC(=O)Oc1cc2oc(=O)c3c(c2cc1Cl)CCCC3
- pIC50 [4]: 5.00
- Ratio IC50 [5]: 100

Compound: CN1[C@@H]2CC[C@H]1C[C@@H](OC(=O)C(CO)c1ccccc1)C2 (some centres undefined)
- Activity [6]: Active

Compound: CC(=O)CC(c1ccccc1)c1c(O)c2ccccc2oc1=O (centres undefined)
- Activity [2]: Active
- inhibition [7]: inactive

Compound: CNC[C@H](O)c1ccc(O)c(O)c1
- Activity [2]: Active

Compound: CN1CCc2cccc3c2[C@H]1Cc1ccc(O)c(O)c1-3
- Activity [6]: Active
- Activity [13]: inactive
- Activity [2]: Active

Compound: O=C1c2ccccc2-c2nc3ncnn3c(-c3ccccc3Cl)c21
- Activity [2]: Active
- inhibition [14]: inactive
- pIC50 [15]: 6.30

Compound: O=C(Oc1ccc2c3c(c(=O)oc2c1)CCCC3)c1ccccc1
- Activity [2]: Active

Compound: CC(C)(C)NCC(O)c1cc(Cl)c(N)c(Cl)c1 (centres undefined)
- Activity [2]: Active

Compound: CN1C(=O)CN=C(c2ccccc2)c2cc(Cl)ccc21
- inhibition [16]: Active
- inhibition [10]: inactive
- Activity [2]: Active
